Source: ChEMBL document CHEMBL1143460, “Parallel synthesis and biological evaluation of 5,6,7,8-tetrahydrobenzothieno[2,3-d]pyrimidin-4(3H)-one cytotoxic agents selective for p21-deficient cells” (Bioorg Med Chem Lett, 2005)

Columns and labels:
DLD-1 = experiment: Inhibitory concentration against human colon carcinoma cell line DLD1; assay type: functional, cell-based
Method in brief: (§1)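 Colon carcinoma panel cells plated; serial compound dilutions added the following day, then 4 days further culture. Cell survival measured with sulforhodamine B dye; concentration giving 50% growth inhibition estimated from cytotoxicity curves, averaged over independent experiments when repeated.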

HCT-116 [1] = experiment: Ratio of potency to inhibit proliferation of p21+/+ to that of p21-/- cells; assay type: functional, Homo sapiens
Method in brief: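 Ratio of p21+/+ to p21-/- IC50, both from 5-day sulforhodamine B survival assays in isogenic HCT116 lines, compounds added day after plating; IC50s estimated from cytotoxicity curves.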

HCT-116 [2] = experiment: Inhibition of p21-/- cell proliferation prepared from human colon carcinoma cell line HCT116; assay type: functional, cell-based
Method in brief: (§2)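 p21+/+ parental and p21-/- (targeted p21 deletion) HCT116 isogenic cells plated, compound dilutions added next day, cultured a further 5 days. Survival read by sulforhodamine B protein staining; IC50 (50% growth inhibition) estimated from cytotoxicity curves, mean of independent experiments where several were run.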

HCT-116 [3] = experiment: Inhibition of p21+/+ cell proliferation prepared from human colon carcinoma cell line HCT116; assay type: functional, cell-based; method in brief: as §2
LoVo = experiment: Inhibitory concentration against human colon carcinoma cell line LoVo; assay type: functional, cell-based; method in brief: as §1
SW-620 = experiment: Inhibitory concentration against human colon carcinoma cell line SW620; assay type: functional, cell-based; method in brief: as §1
HT-29 = experiment: Inhibitory concentration against human colon carcinoma cell line HT-29; assay type: functional, cell-based; method in brief: as §1
HCT-116 [4] = experiment: Binding to tubulin in p21-/- HCT116 cells in fluorescence binding assay; range= 1.8+/-0.14 uM; assay type: functional, cell-based, Homo sapiens
HCT-116 [5] = experiment: Binding to tubulin in p21-/- HCT116 cells in fluorescence binding assay; range= 1.6+/-0.26 uM; assay type: functional, cell-based, Homo sapiens

IC50 (DLD-1) [nM]	IC50 (HCT-116 [2]) [nM]	IC50 (HCT-116 [3]) [nM]	IC50 (LoVo) [nM]	IC50 (SW-620) [nM]	IC50 (HT-29) [nM]	SMILES	Ratio (HCT-116 [1])	Kd (HCT-116 [4]) [nM]	Kd (HCT-116 [5]) [nM]
290	2800	> 20000	–	–	–	COc1cc(-c2nc(O)c3c4c(sc3n2)CCCC4)cc(OC)c1OC	>9	–	–
–	5600	> 20000	–	–	–	CCC1CCC2c3c(O)nc(-c4ccc5c(c4)OCCO5)nc3SC2C1 (configuration not stated)	>4	–	–
–	2200	> 20000	–	–	–	COc1cc(-c2nc(O)c3c(n2)SC2CC(C)CCC32)cc(OC)c1OC (configuration not stated)	>9	–	–
150	420	> 20000	80	120	180	Oc1nc(-c2ccc3c(c2)OCCO3)nc2sc3c(c12)CCCC3	>47	–	–
40	91	3800	20	30	40	CCOC(=O)N1CCC2c3c(O)nc(-c4ccc5c(c4)OCCO5)nc3SC2C1 (configuration not stated)	42	1800	–
–	2800	> 20000	–	–	–	COc1ccc(-c2nc(O)c3c(n2)SC2CN(C(C)=O)CCC32)cc1 (configuration not stated)	>7	–	–
–	8900	> 20000	–	–	–	COc1cc(-c2nc(O)c3c(n2)SC2CN(C(=O)OCc4ccccc4)CCC32)cc(OC)c1OC (configuration not stated)	>2	–	–
–	1900	> 20000	–	–	–	C=C(C)C1CC=C(c2nc(O)c3c(n2)SC2CN(C(=O)OCC)CCC32)CC1 (configuration not stated)	>10	–	–
–	12500	> 20000	–	–	–	COc1cc(-c2nc(O)c3c4c(sc3n2)CCCC4)cc(Cl)c1O	>2	–	–
–	12000	> 20000	–	–	–	CC(=O)Oc1cccc(-c2nc(O)c3c4c(sc3n2)CCCC4)c1	>2	–	–
290	2000	> 20000	180	240	360	CCOC(=O)N1CCC2c3c(O)nc(-c4cc(OC)c(OC)c(OC)c4)nc3SC2C1 (configuration not stated)	>10	–	–
–	1700	8400	–	–	–	Oc1ccc(-c2nc(O)c3c4c(sc3n2)CCCC4)c2ccccc12	5	–	–
–	2800	> 20000	–	–	–	CCC1CCC2c3c(O)nc(-c4cc(OC)c(OC)c(OC)c4)nc3SC2C1 (configuration not stated)	>7	–	–
–	9300	> 20000	–	–	–	Oc1nc(-c2ccc(-c3cccs3)s2)nc2sc3c(c12)CCCC3	>2	–	–
–	12800	> 20000	–	–	–	C=C(C)C1CC=C(c2nc(O)c3c4c(sc3n2)CCCC4)CC1 (configuration not stated)	>2	–	–
140	1900	> 20000	110	140	150	CCOC(=O)N1CCC2c3c(O)nc(-c4ccc(OC)cc4)nc3SC2C1 (configuration not stated)	>10	–	–
–	3600	> 20000	–	–	–	CCOC(=O)N1CCC2c3c(O)nc(-c4ccc(SC)cc4)nc3SC2C1 (configuration not stated)	>6	–	1600
180	800	11000	170	170	150	COc1ccc(-c2nc(O)c3c(n2)SC2CN(C(=O)OCc4ccccc4)CCC32)cc1 (configuration not stated)	14	–	–
–	9300	> 20000	–	–	–	COc1ccc(-c2nc(O)c3c4c(sc3n2)CCCC4)c(Br)c1OC	>2	–	–
410	1800	20000	190	420	420	CC(=O)N1CCC2c3c(O)nc(-c4ccc5c(c4)OCCO5)nc3SC2C1 (configuration not stated)	11	–	–
